Only some compounds are listed: those with a hit (about 3% of all), similar ones and a draw of the others.
DDE Tn6 FP inh: DD(E)-Tn6 binding inhibition, primary FP screen. P02675. Fibrin DD(E) TRITC-Tn6 fluorescence polarization displacement. inhibition, % at 8.3 µM. 370,000 tested, 0.21% active. AID 720509;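 active = inhibition above a per-campaign cutoff: mean of compounds within control limits plus 3 SD, cut at about 15% in these data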;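 note: 0% = median of all compound wells on the plate and 100% = blocking peptide control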
NRP1-CendR mod: modulators of CendR peptide binding to human neuropilin-1; O14786; FAM-RPARPAR peptide binding to NRP-1, fluorescence polarization; inhibition, % at 25 µM; 360,000 tested, 0.85% active; AID 602438;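 active = inhibition or corrected inhibition above about 18%, plus a signal ratio from 0.5 to 1.5, limit read from the data, passing the limit was not always enough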
PLCb3 inh: PLC-beta3 (human) inhibition, primary screen; Q01970; Purified PLC-beta3, fluorogenic substrate, fluorescence; inhibition, % at 12.2 µM; 370,000 tested, 0.18% active; AID 720704; in the data active = inhibition above about 11%;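 note: 0% = median of compound wells on plate and 100% = full blocker control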
Tn7 DDE FP: DD(E)-Tn7 binding inhibition, primary FP screen; FP displacement of FITC-Tn7 peptide from fibrin DD(E); 0% = median of compound wells per plate; inhibition, % at 8.3 µM; P02675; 370,000 tested, 0.13% active;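 active = inhibition above the mean of compounds falling within the control limits plus 3 SD of them, cut at about 14% in these data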;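 note: 0% = plate median of compound wells and 100% = 10 µM Aha-Tn7 peptide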
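Measure: % inhibition scaled between sample-field median and high-control FP; Test system: human fibrin DD(E); Quantity: 2 µM final DD(E) protein; Doses: one dose, 8.3 µM nominal; Schedule: compound with protein 10 min, then 3 h after probe, room temperature; Detection: fluorescence polarization; Medium: Tris buffer with calcium and detergent, pH 7.8.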
KLK7 zymogen act: activates the human kallikrein-7 zymogen | P49862 | purified proKLK7, EDANS-DABCYL substrate fluorescence; 100% is mature enzyme control, 0% vehicle | activation, % at 7 µM | 370,000 tested, 0.9% active;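 active = activation above the mean of all tested compounds plus 3 SD, computed per campaign excluding outliers beyond control limits, cut at about 13% in these data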
Target sequence (P49862 whole entry, looked up): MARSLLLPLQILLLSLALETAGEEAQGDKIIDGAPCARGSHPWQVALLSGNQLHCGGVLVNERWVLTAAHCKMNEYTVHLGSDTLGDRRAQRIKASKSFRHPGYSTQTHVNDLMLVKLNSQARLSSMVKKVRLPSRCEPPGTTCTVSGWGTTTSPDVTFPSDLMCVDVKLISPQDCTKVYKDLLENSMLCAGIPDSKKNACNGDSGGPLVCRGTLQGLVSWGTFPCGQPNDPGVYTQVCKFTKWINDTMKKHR
PLC-gamma1 inh: inhibitors of human phospholipase C gamma1; P19174; inhibition, % at 12.2 µM; AID 720700; purified PLC-gamma1, fluorogenic substrate, fluorescence; 370,000 tested, 0.84% active
PLCg1 ctr: PLC-gamma1 inhibition, counter-screen for PLC-beta3 hits; purified PLC-gamma1, fluorogenic substrate, fluorescence; shares compounds with PLC-gamma1 inh; 3,300 tested, 3.1% active; AID 743258; inhibition, % at 12.3 µM
PLCb3 confirm: confirmation of human PLC-beta3 inhibitors | shares compounds with PLC-gamma1 inh | purified PLC-beta3, fluorogenic substrate fluorescence | 3,300 tested, 1% active | inhibition, % at 12.3 µM; in the data active = inhibition above about 11%
Numbers without * were called inactive; i = inactive; . = no result given. Cut-off read from the data, not from the text of the source, unless noted: active = inhibition above about 9.5%; inactive = the rest.

SMILES	DDE Tn6 FP inh	NRP1-CendR mod	PLCb3 inh	Tn7 DDE FP	KLK7 zymogen act	PLC-gamma1 inh	PLCg1 ctr	PLCb3 confirm
CCN1CCN(S(=O)(=O)c2cccc3nsnc23)CC1	4	9	13*	0	1	5	-3	2
Cc1ccccc1CN1CCCCC(NC(=O)c2ccc(F)c(F)c2)C1=O (configuration not stated)	-10	.	2	-3	-1	2	.	.
Cc1ccc(C(=O)NC(=S)NNC(=O)CCN2CCOCC2)cc1	8	4	3	-8	0	9.6*	-5	2
CCc1cccc(NS(=O)(=O)c2c(C)n[nH]c2C)c1	0	3	4	1	0	9.8*	-4	-2
COc1ccccc1CNC(=O)NC1CCN(CC(=O)Nc2ccc3c(c2)OCCO3)CC1	1	.	3	-2	-1	4	.	.
COCCCn1c(SCC(=O)NC2CCCCC2)nnc1-c1ccncc1	0	-16	-1	-10	0	-1	.	.
CSc1cccc(NC(=O)CN(c2cccc(C)c2)S(C)(=O)=O)c1	-10	5	1	-3	-1	11*	-6	-1
CCOC(=O)[C@]12CCCC=C1N(CCCOC)C(=O)[C@@H]2CC(=O)N1CCN(C(=O)c2ccco2)CC1	1	.	0	-5	0	-1	.	.
CCOC(=O)/C(C#N)=C1/C=CN(c2ccc(C)cc2)C=N1	7	-1	12*	-1	0	13*	-5	1
O=[N+]([O-])c1ccccc1N=NNc1ccccc1	4	18	1	-4	0	5	.	.
CCOc1ccc(N2CC(C(=O)Nc3ccc(S(=O)(=O)N4CCCCC4)cc3)CC2=O)cc1 (configuration not stated)	-1	-11	-7	4	0	0	.	.
Cc1ccc2nc(-c3cccc(S(=O)(=O)N(C)C)c3)cn2c1	1	20	-98	4	0	-68	.	.
O=C(Nc1ccc(Br)cc1)C1CCCN(S(=O)(=O)c2cccnc2)C1 (configuration not stated)	3	-2	11*	-2	0	5	1	4
CC(=O)c1ccc(OCC(O)COc2ccc(C(C)=O)cc2)cc1	1	-1	9	0	1	11*	1	4
COc1cc(C(=O)Nc2ccc(Br)cc2C(=O)c2cc(OC)c(OC)c(OC)c2)cc(OC)c1OC	-1	14	9	-3	0	15*	-1	-8
CCN1CCN(C(=S)Nc2ccc(Cl)cc2Cl)CC1	6	1	1	3	0	2	.	.
COc1ccc(OC)c(NC(=O)CC2SC(=Nc3ccc(F)cc3)N(CCC3=CCCCC3)C2=O)c1 (configuration not stated)	2	-22	4	-3	-1	11*	1	-4
CCOC(=O)c1ccc(NC(=S)N2CCN(S(C)(=O)=O)CC2)cc1	0	5	1	0	0	0	.	.
C[C@@H]1OCN(C)[C@H]2C[C@H]3c4[nH]c5cccc(-c6cccc(F)c6)c5c4CCN3C(=O)[C@@H]12	3	.	-37	4	-4	-25	.	.
COc1ccc(C(=O)Nc2ccc3c(c2)nc(CN2CCCC2)n3C)cc1	4	-12	-19	8	0	-10	.	.
CCOC(=O)C1(C)CCN1C(=O)c1ccc(-c2ccccc2)cc1 (configuration not stated)	0	12	1	2	0	-1	.	.
CC(=O)Nc1ccc(C(=O)OCc2ccc(Cl)cc2)cc1	-1	3	0	4	0	3	.	.
CCOC(=O)c1cc2c(=O)n3ccccc3nc2n(Cc2ccco2)c1=NC(=O)c1ccccc1OC	-1	-43	i	1	8	-380	.	.
O=C1NC(c2ccc(-c3ccccc3[N+](=O)[O-])o2)C(C(=O)c2ccccc2)C(O)(C(F)(F)F)N1 (configuration not stated)	2	-3	11*	-2	0	-2	-51	-35
CCCCn1c(N)c(N(CCOC)C(=O)c2ccc(Cl)c(S(=O)(=O)N3CCCCC3)c2)c(=O)[nH]c1=O	-4	-2	-13	5	0	-9	.	.
SMILES	DDE Tn6 FP inh	NRP1-CendR mod	PLCb3 inh	Tn7 DDE FP	KLK7 zymogen act	PLC-gamma1 inh	PLCg1 ctr	PLCb3 confirm
Cc1cc(C(=O)CSc2n[nH]c(-c3ccccc3F)n2)c(C)n1Cc1cccs1	4	-3	3	-6	1	10*	-9	-7
O=C(c1ccc(Cl)cc1)C1CCN(c2ncnc3sccc23)CC1	-3	.	0	-4	.	3	.	.
O=C(/C=C/c1ccco1)NC(=S)Nc1cccc(C(=O)O)c1	4	-64	-12	-10	0	19*	19*	-6
CCC(C)c1ccccc1NS(=O)(=O)c1cnn(CC)c1 (configuration not stated)	-1	-3	4	3	-1	9.8*	-2	1
CN(C(=O)COC(=O)C1CCN(S(=O)(=O)c2ccc3c(c2)OCCO3)CC1)C1CCS(=O)(=O)C1 (configuration not stated)	-1	4	0	-2	0	14*	0	3
O=C(CCCC(=O)N1CCc2ccccc21)N1CCc2ccccc21	-6	1	-48	0	0	-1	.	.
O=C(c1ccc(F)cc1Cl)N1CCC(Oc2cccnc2)CC1	0	.	0	-2	0	3	.	.
COC(=O)[C@]12C[C@H](CC(=O)N3CCCC3)C(=O)N(Cc3cccc4ccccc34)C1=C[C@H](COCc1ccccc1)O[C@@H]2C	7	.	3	-5	0	9.5*	4	7
CCOc1ccccc1Nc1nc(N)nc(CN(C)C2CCCCC2)n1	-1	0	12*	0	-1	6	9	5
CC(=O)OCc1nc2ccccc2s1	0	9	2	9	0	0	.	.
COC(=O)[C@]12C[C@H](CC(=O)NCc3ccc(C)o3)C(=O)N(CCc3ccc(OC)c(OC)c3)C1=C[C@H](COCc1ccccc1)O[C@@H]2C	1	.	-3	-9	1	1	.	.
COC(=O)[C@]12C[C@H](CC(=O)N3CCCCC3)C(=O)N(Cc3cccc4ccccc34)C1=C[C@H](C(C)(C)C)O[C@@H]2C	-6	.	3	3	0	-1	.	.

Screens from PubChem BioAssay.
